Measured values pooled from the literature.
Lines come from different studies, so protocols differ.
Target: NT-3 growth factor receptor (NTRK3, Homo sapiens, UniProt Q16288)

Cn1cc(Cl)c2c(Oc3c(F)cc(Nc4cc(Cl)nc(N)n4)cc3F)ccnc21
remaining binding (cell-free assay; competition with immobilised ligand; 0.1 µM): 76%

Cc1cnc(Nc2ccc(C(=O)N3CCC(N4CCCC4)CC3)cc2)nc1-c1cc2ccccc2s1
remaining binding (binding; competition with immobilised ligand; 1 µM): 16%

CC(=O)N1CCC(c2ccc(C(=O)NC(=N)N)cc2C(F)(F)F)CC1
remaining binding (cell-free assay; competition with immobilised ligand; 1 µM): 100%

C=CC(=O)N1CCC(C(=O)NCC(=O)N2CCN(c3nc(-c4cnc(N)nc4C(F)F)nc(N4CCOCC4)n3)CC2)CC1
remaining binding (binding; competition with immobilised ligand; 1 µM): 86%

F[C@@H]1CCN(c2nccc(-c3cnn4ncccc34)n2)C1
remaining binding (binding; 1 µM): 100%

FC(F)(F)Oc1cccc(-c2cnc3ccc(-c4ccncc4)nn23)c1
remaining binding (cell-free assay; competition with immobilised ligand; 5 µM): 20%

c1cnn2ncc(-c3ccnc(N4CCC45COC5)n3)c2c1
remaining binding (binding; 1 µM): 73%

O=C(NCCCN1CCOCC1)c1ccc(Nc2nccc(-c3cc4ccccc4s3)n2)cc1
remaining binding (binding; competition with immobilised ligand; 1 µM): 75%

C[C@H](NC(=O)c1cnc2n1[C@](C)(Cc1ccc(C#N)cc1)C(=O)N2c1cc(Cl)c(F)c(Cl)c1)C(=O)NC1(c2ccccn2)CC1
remaining binding (cell-free assay; competition with immobilised ligand; 1 µM): 100%

C[C@H]1CCN(c2nccc(-c3cnn4ncccc34)n2)C1
remaining binding (binding; 1 µM): 63%

COc1cnc(Nc2cccc(S(N)(=O)=O)c2)nc1N1CCN(c2ccccc2)C(=O)C1
remaining binding (binding; competition with immobilised ligand; 1 µM): 100%

CN(C)c1nccc(-c2cnn3ncccc23)n1
remaining binding (binding; 1 µM): 72%

O=C(Nc1c[nH]nc1C(=O)NC1CCNCC1)c1cc(F)cc(F)c1
remaining binding (binding; competition with immobilised ligand; 1 µM): 100%

CN1CCN(c2cnc3c(C4CCN(C(=O)c5ccc(OC(F)(F)F)cc5N)CC4)ncnc3c2)CC1
remaining binding (cell-free assay; competition with immobilised ligand; 1 µM): 100%

COc1ccnn2ncc(-c3ccnc(N(C)C)n3)c12
remaining binding (binding; 1 µM): 81%

CNC(=O)Nc1ccc2c(c1)CC[C@@]21OC(=O)N(CC(=O)N(Cc2ccc(F)cc2)[C@@H](C)C(F)(F)F)C1=O
remaining binding (cell-free assay; competition with immobilised ligand; 1 µM): 84%

N[C@@H]1CCN(c2nccc(-c3cnn4ncccc34)n2)C1
remaining binding (binding; 1 µM): 100%

O=C(NCc1ncc(C(F)(F)F)cc1Cl)c1ccc2c(c1)C1(CCS(=O)(=O)CC1)[C@@H](C1CC1)N2S(=O)(=O)c1ccc(F)cc1
remaining binding (cell-free assay; competition with immobilised ligand; 1 µM): 71%

c1cncc(-c2cccc(Nc3nccc(NC4CCCCC4)n3)c2)c1
remaining binding (binding; competition with immobilised ligand; 10 µM): 27%

O=C(c1ccc(Nc2ncc(Cl)c(-c3ccc(Cl)s3)n2)cc1)N1CCC(N2CCCC2)CC1
remaining binding (binding; competition with immobilised ligand; 1 µM): 24%

O=c1nc(-c2ccccn2)sc2ccccc12
remaining binding (cell-free assay; competition with immobilised ligand; 1 µM): 72%

C[C@@H](c1ccc(-n2cnc3c(N)ncnc32)cc1)N1CCc2nn(C)c(Cc3ccccc3)c2C1=O
remaining binding (binding; competition with immobilised ligand; 0.1 µM): 40%
